Measurements of several laboratories.
Lines come from different studies, so protocols differ.
FGFR3: Fibroblast growth factor receptor 3 (FGFR3, Homo sapiens, UniProt P22607)
FGFR3 G697C: Fibroblast growth factor receptor 3 (FGFR3, Homo sapiens, UniProt P22607, G697C)

F[C@@H]1CCN(c2nccc(-c3cnn4ncccc34)n2)C1
remaining binding (FGFR3; binding; 1 µM): 100%

CCCOc1ccc(OC)c(F)c1C(=O)c1ccc(C(=O)N[C@@H]2CNC[C@H]2NC(=O)c2ccc3[nH]ncc3c2)cc1
remaining activity (FGFR3; enzyme activity; inhibitor; 10 µM): 47%

Cc1ccc(Nc2nccc(N(C)c3ccc4c(C)n(C)nc4c3)n2)cc1S(N)(=O)=O
inhibition (FGFR3; enzyme activity; inhibitor; 0.3 µM): 66%

CC(C)(O)[C@H]1CC[C@H](Nc2ccc3ncc(-c4cccc(C(F)(F)F)c4)n3n2)CC1
remaining activity (FGFR3; enzyme activity; inhibitor; 1 µM): 102%

Cc1ccc(C(=O)NCc2ccsc2)cc1C#Cc1cn(C(C)C)c2ncnc(N)c12
activity vs control (FGFR3; enzyme activity; inhibitor; 1 µM): 33%

Nc1nc(Nc2ccc(S(N)(=O)=O)cc2)nn1C(=O)c1c(F)cccc1F
remaining signal (FGFR3; cell-free assay; 0.5 µM): 46.4%

C=CC(=O)Nc1cc(Nc2nccc(Nc3cc(Cl)c(F)cc3C(C)(C)O)n2)c(OC)cc1N1CC[C@@H](N(C)C)C1
inhibition (FGFR3; enzyme activity; inhibitor; 1 µM): 4%

CCN(CC)c1ccc(C2=NNC(=O)CC2C)cc1[N+](=O)[O-] (stereo not drawn)
remaining activity (FGFR3; enzyme activity; inhibitor; 10 µM): 93%

N[C@H]1CCN(c2nccc(-c3cnn4ncccc34)n2)C1
remaining binding (FGFR3 G697C; binding; 1 µM): 100%

CCN(CC)CCNC(=O)c1c(C)[nH]c(/C=C2\C(=O)Nc3ccc(F)cc32)c1C
inhibition (FGFR3; enzyme activity; inhibitor; 0.3 µM): 61%

Nc1ncnc2occ(-c3ccc(NC(=O)Nc4cc(C(F)(F)F)ccc4F)cc3)c12
remaining signal (FGFR3; cell-free assay; 20 µM): 0.75%

O=C(Nc1cnn(-c2csc(C(=O)NC3COC3)c2)c1)Nc1ccccc1Cl
remaining activity (FGFR3; enzyme activity; inhibitor; 5 µM): 97.8%

CCOCCn1cc(C(=O)Nc2ccc(-n3nc(-c4cccnc4)cc3C(F)(F)F)cn2)ccc1=O
remaining binding (FGFR3; cell-free assay; competition with immobilised ligand; 1 µM): 84%

Cc1ccc(C(=O)Nc2ccc(CN3CCN(C)CC3)c(C(F)(F)F)c2)cc1C#Cc1cnc2cccnn12
remaining signal (FGFR3 G697C; cell-free assay; 23.5 nM): 63%

COc1cc2ncnc(Nc3ccc(Oc4ccccc4)c(C)c3C)c2cc1OC
inhibition (FGFR3; enzyme activity; inhibitor; 1 µM): -2%

COc1cc(Cl)c(C(=O)N[C@@H](CN[C@H]2CC[C@@H](N)CC2)Cc2ccc(C#N)cc2)cc1-c1ccc(CN[C@H](C)c2ccc(C)cc2)o1
remaining activity (FGFR3; enzyme activity; inhibitor; 1 µM): 85%

Cc1ccc(NC(=O)c2ccc(CN3CCN(C)CC3)cc2)cc1Nc1nc(-c2cccnc2)cs1
remaining signal (FGFR3; cell-free assay; 0.5 µM): 94.3%

CS(=O)(=O)Nc1cccc(-c2csc(NC(=O)CSc3nc4nccnc4c(=O)n3CCc3ccccc3)n2)c1
inhibition (FGFR3; enzyme activity; inhibitor; 10 µM): -15%

CNCc1ccc(-c2cc(-c3nc(-c4ccc(S(=O)(=O)C(C)C)cc4)cnc3N)on2)cc1
inhibition (FGFR3; enzyme activity; inhibitor; 0.4 µM): 0%

C[C@@]1(Cc2ccc(C#N)cc2)C(=O)N(c2cc(Cl)cc(Cl)c2)c2ncc(C(=O)NC3(c4nc(C5CCC5)no4)CC3)n21
remaining binding (FGFR3 G697C; cell-free assay; competition with immobilised ligand; 1 µM): 100%

CN(c1nccc(-c2cnn3ncccc23)n1)C1CC1
remaining binding (FGFR3 G697C; binding; 1 µM): 100%

Cc1nc(Cc2cccc(C(F)(F)F)c2)sc1-c1ccc(C(N)=O)nc1
remaining binding (FGFR3; cell-free assay; competition with immobilised ligand; 1 µM): 100%

C[C@@H]1CCN(c2nccc(-c3cnn4ncccc34)n2)C1
remaining binding (FGFR3 G697C; binding; 1 µM): 100%

COc1cc2ncnc(Nc3ccc(Oc4ccccc4)cc3C)c2cc1OC
inhibition (FGFR3; enzyme activity; inhibitor; 1 µM): 5%

Cc1cc(C)c(-n2ccn3nc(-c4cccnc4)cc23)cc1NC(=O)c1cc(C#N)cc(S(F)(F)(F)(F)F)c1
remaining binding (FGFR3; cell-free assay; competition with immobilised ligand; 0.1 µM): 95.6%

COc1cc2ncnc(Nc3ccc(F)c(Cl)c3)c2cc1OCCCN1CCOCC1
remaining signal (FGFR3; cell-free assay; 0.5 µM): 79.3%

COc1cc(-c2cn(C3CCc4c(F)cccc4N(CC(F)(F)F)C3=O)nn2)ccc1-n1cnc(C)c1 (stereo not drawn)
remaining binding (FGFR3; cell-free assay; competition with immobilised ligand; 1 µM): 100%

COc1cc2nccc(Oc3ccc(NC(=O)c4c5n(n(-c6ccc(F)cc6)c4=O)CCCC5)cc3)c2cc1OC
inhibition (FGFR3; enzyme activity; inhibitor; 0.1 µM): -4%

C[C@H](c1cccc(C#N)c1)n1cc(Cl)cc(C(N)=O)c1=N
remaining binding (FGFR3; cell-free assay; competition with immobilised ligand; 1 µM): 88%

CC/C(=N\NC(=O)NCc1cccc(O)c1)c1ccc(O)c(C)c1O
inhibition (FGFR3; enzyme activity; inhibitor; 0.1 µM): 2.2%

O=C1Nc2ccc(Cl)cc2C1=Cc1cc(Cl)c(O)c(Cl)c1
remaining signal (FGFR3; cell-free assay; 0.5 µM): 94%

CO[C@@H](C)c1c(Nc2ccc([C@H](N(C)C(=O)C3CCS(=O)(=O)CC3)C(F)(F)F)cc2)cnc2cc(Cl)nn12
remaining binding (FGFR3 G697C; cell-free assay; competition with immobilised ligand; 1 µM): 86%

CN(C)c1nccc(-c2cnc3ncccn23)n1
remaining binding (FGFR3; binding; 1 µM): 100%

CCc1ccccc1C(=O)Nc1n[nH]c2c(C)c(F)c(C3C(C#N)=C(C)N(C)C(C)=C3C#N)cc12
remaining binding (FGFR3; cell-free assay; competition with immobilised ligand; 1 µM): 93%

Cc1sc(C(=O)NC2COC2)cc1-n1cc(NC(=O)Nc2c(F)cccc2Cl)cn1
remaining activity (FGFR3; enzyme activity; inhibitor; 10 µM): 137%

CC(C)(C)c1nc(-c2cccc(NS(=O)(=O)c3c(F)cccc3F)c2F)c(-c2ccnc(N)n2)s1
remaining activity (FGFR3; enzyme activity; inhibitor; radiometric; 1 µM): 118%
